# Test system: Canis familiaris
# Assay: Compound administered intravenously at a dose of 5 mg/kg was evaluated for salidiuretic activity measured as sodium ion excretion in Dog; Value ranges from 100-249
# Type: ADME, organism-based, Canis lupus familiaris, Urine
# Design: dose 5 mg/kg, route intravenous
# Conditions: in vivo, iv
# In short: (§1)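 Conditioned female mongrel dogs, postabsorptive, water-loaded (500 mL po) 1 h before sodium pentobarbital anesthesia (30 mg/kg iv). Bladder catheter; creatinine 4 g sc; phosphate–mannitol buffer pH 7.4 infused (3.0 mL/min) throughout. […] Urine Na+ measured; response scored 0–6.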
row,Structure (SMILES),Diuretic activity
1,CC(C)Cc1cc(I)c(O)c(CN)c1.Cl,100
2,CCCCc1cc(I)c(O)c(CN)c1.Cl,100
3,Cc1cc(CN)c(O)c(C(C)(C)C)c1.Cl,100
4,CCCCc1cc(C)c(O)c(CN)c1.Cl,100
5,CC(C)(C)c1cc(CN)c(O)c(Oc2ccc(Cl)cc2)c1.Cl,100

# Results, then the compound that gave them:
row,Diuretic activity,Structure (SMILES)
1,100,Cc1cc(Cl)cc(CN)c1O.Cl
2,100,CCc1c(Cl)c(C)c(Cl)c(O)c1CN.Cl
3,100,COc1cc(Cl)c(Cl)c(CN)c1O.Cl
4,100,COc1cc(C)cc(CN)c1O.Cl
5,100,Cc1cc(Cl)c(O)c(CN)c1.Cl
6,100,Br.Cc1c(O)c(CN)c(Cl)c(C)c1Cl

# Test system: not listed separately
# Assay: Evaluated for salidiuretic activity measured as sodium ion excretion in Rat, administered orally at a dose of 16.5 mg/kg
# Type: organism-based
# Design: dose 16.5 mg/kg
# Conditions: Urine
# In short: (§2)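 Female Charles-River rats (150–170 g), overnight on sugar diet with water ad libitum. Compound dissolved in DMF, diluted with water containing Tween 80 (final 4% DMF), given po in 5.0 mL; concurrent vehicle placebo. Three rats per metabolism cage; 0–5 h urine analysed for Na+, K+, Cl-. Values: mequiv × 100 per cage, geometric means of three cages per dose; scored 0–6 by Na+.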
row,Structure (SMILES),Diuretic activity
1,Cc1c(C)c(C)c(CN)c(O)c1C.Cl,1.4
2,Cl.NCc1cc(Cl)cc(I)c1O,0.6
3,Cl.NCc1c(O)c(Cl)cc(Cl)c1O,0.5
4,Cl.NCc1cc(Cl)c(Cl)c(Cl)c1O,2.7
5,CC(C)Cc1cc(I)c(O)c(CN)c1.Cl,0.5
6,COc1c(Cl)c(OC)c(CN)c(O)c1I.Cl,2.7
7,CCCc1cc(Cl)c(O)c(CN)c1.Cl,2.7
8,Cl.NCc1c(O)c(Cl)cc(Cl)c1F,2.7
9,NCc1c(O)ccc(Cl)c1Cl,0.5
10,CCc1c(Cl)c(C)c(Cl)c(O)c1CN.Cl,0.5
11,Cc1cc(C)c(O)c(CN)c1C.Cl,0.6
12,Cl.NCc1cc(I)cc(I)c1O,1.4
13,CC(C)(C)c1cc(CN)c(O)c(C(F)(F)F)c1.Cl,2.7
14,NCc1cc(Cl)ccc1O,0.5
15,Cc1c(Cl)c(C)c(CN)c(O)c1Cl.Cl,2.7
16,COc1cc(Cl)c(Cl)c(CN)c1O.Cl,0.5
17,CC(C)c1cc(Cl)c(O)c(CN)c1.Cl,3.3
18,COc1c(C(C)(C)C)cc(I)c(O)c1CN.Cl,1.4
19,Cl.NCc1c(O)c(Cl)c(Cl)c(Cl)c1Cl,2.7
20,CC(C)(C)c1cc(CN)c(O)c(Oc2ccc(Cl)cc2)c1.Cl,0.6
21,Cc1cc(Cl)c(O)c(CN)c1.Cl,0.6
22,Cc1c(Br)c(C)c(CN)c(O)c1Br.Cl,2.7
23,CCC(C)c1cc(I)c(O)c(CN)c1.Cl (stereo not given),1.4
24,Cc1c(Cl)c(C(C)(C)C)c(Cl)c(O)c1CN.Cl,1.4
25,CC(C)(C)c1c(Cl)cc(CN)c(O)c1Cl.Cl,1.4
26,CC(C)(C)c1cc(Br)c(O)c(CN)c1.Cl,4.2
27,CCC(C)c1cc(Cl)c(O)c(CN)c1.Cl (stereo not given),3.3

# Test system: Canis familiaris
# Assay: Compound administered intravenously at a dose of 5 mg/kg was evaluated for salidiuretic activity measured as sodium ion excretion in Dog
# Type: ADME, organism-based, Canis lupus familiaris, Urine
# Design: dose 5 mg/kg, route intravenous
# Conditions: in vivo, iv
# In short: as §1
row,Structure (SMILES),Diuretic activity
1,CCCc1cc(Cl)c(O)c(CN)c1.Cl,> 900
2,CC(C)c1cc(Cl)c(O)c(CN)c1.Cl,> 900
3,CCC(C)c1cc(I)c(O)c(CN)c1.Cl (stereo not given),> 900
4,CC(C)(C)c1cc(Br)c(O)c(CN)c1.Cl,> 900

# Test system: Canis familiaris
# Assay: Compound administered intravenously was evaluated for salidiuretic activity measured as sodium ion excretion in Dog; Value ranges from 0-99
# Type: ADME, organism-based, Canis lupus familiaris, Urine
# Conditions: in vivo, iv
# In short: as §1
row,Structure (SMILES),Diuretic activity
1,Cl.NCc1c(O)c(Cl)cc(Cl)c1O,0

# Test system: Rattus norvegicus
# Assay: Compound administered orally at a dose of 1 mg/kg was evaluated for salidiuretic activity measured as sodium ion excretion in Rat
# Conditions: in vivo, po
row,Structure (SMILES),Diuretic activity
1,CC(C)c1cc(Cl)c(O)c(CN)c1.Cl,0.7
2,CC(C)(C)c1cc(Br)c(O)c(CN)c1.Cl,2.1
3,CCC(C)c1cc(Cl)c(O)c(CN)c1.Cl (stereo not given),0.7

# Test system: Rattus norvegicus
# Assay: Evaluated for salidiuretic activity measured as sodium ion excretion in Rat, administered orally at a dose of 50 mg/kg
# Type: functional, Urine
# Design: unit not given beside the values
# Conditions: route oral
# In short: as §2
row,Structure (SMILES),Diuretic activity
1,Cc1c(C)c(C)c(CN)c(O)c1C.Cl,2.4
2,Cl.NCc1cc(Cl)cc(I)c1O,1.8
3,Cl.NCc1c(O)c(Cl)cc(Cl)c1O,1.2
4,Cl.NCc1cc(Cl)c(Cl)c(Cl)c1O,3.3
5,CC(C)Cc1cc(I)c(O)c(CN)c1.Cl,1.2
6,COc1c(Cl)c(OC)c(CN)c(O)c1I.Cl,3.3
7,CCCc1cc(Cl)c(O)c(CN)c1.Cl,3.3
8,Cl.NCc1c(O)c(Cl)cc(Cl)c1F,3.3
9,NCc1c(O)ccc(Cl)c1Cl,1.2
10,CCCCc1cc(I)c(O)c(CN)c1.Cl,<0.2
11,CCc1c(Cl)c(C)c(Cl)c(O)c1CN.Cl,1.2
12,Cc1cc(C)c(O)c(CN)c1C.Cl,1.8
13,Cl.NCc1cc(I)cc(I)c1O,2.4
14,CC(C)(C)c1cc(CN)c(O)c(C(F)(F)F)c1.Cl,3.3
15,NCc1cc(Cl)ccc1O,1.2
16,Cc1c(Cl)c(C)c(CN)c(O)c1Cl.Cl,3.3
17,COc1cc(Cl)c(Cl)c(CN)c1O.Cl,1.2
18,CC(C)c1cc(Cl)c(O)c(CN)c1.Cl,3.6
19,COc1c(C(C)(C)C)cc(I)c(O)c1CN.Cl,2.4
20,Cl.NCc1c(O)c(Cl)c(Cl)c(Cl)c1Cl,3.3
21,CC(C)(C)c1cc(CN)c(O)c(Oc2ccc(Cl)cc2)c1.Cl,1.8
22,Cc1cc(Cl)c(O)c(CN)c1.Cl,1.8
23,Cc1c(Br)c(C)c(CN)c(O)c1Br.Cl,3.3
24,CCC(C)c1cc(I)c(O)c(CN)c1.Cl (stereo not given),2.4
25,Cc1c(Cl)c(C(C)(C)C)c(Cl)c(O)c1CN.Cl,2.4
26,CC(C)(C)c1c(Cl)cc(CN)c(O)c1Cl.Cl,2.4
27,CC(C)(C)c1cc(Br)c(O)c(CN)c1.Cl,3.9
28,Br.Cc1c(O)c(CN)c(Cl)c(C)c1Cl,<0.2
29,CCC(C)c1cc(Cl)c(O)c(CN)c1.Cl (stereo not given),3.6

# Test system: Canis familiaris
# Assay: Salidiuretic activity in dog following i.v. dosing at 5 mg/kg
# Type: functional, Canis lupus familiaris, Urine
# Design: unit not given beside the values
# Conditions: route intravenous
# In short: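 Conditioned female mongrel dogs, postabsorptive, got a 500 mL oral water load 1 h before pentobarbital anesthesia (30 mg/kg iv). After replicate 15-min control collections, compound was given as an iv stat injection.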
row,Structure (SMILES),Diuretic activity
1,Cc1c(C)c(C)c(CN)c(O)c1C.Cl,250
2,Cl.NCc1cc(Cl)c(Cl)c(Cl)c1O,250
3,NCc1c(O)ccc(Cl)c1Cl,250
4,Cc1cc(C)c(O)c(CN)c1C.Cl,250
5,NCc1cc(Cl)ccc1O,250
6,Cl.NCc1c(O)c(Cl)c(Cl)c(Cl)c1Cl,250
7,CC(C)(C)c1c(Cl)cc(CN)c(O)c1Cl.Cl,250

# Test system: not listed separately
# Assay: Compound administered orally at a dose of 5 mg/kg was evaluated for salidiuretic activity measured as sodium ion excretion in Rat
# Type: organism-based
# Design: dose 5 mg/kg
# Conditions: Urine
# In short: as §2
row,Structure (SMILES),Diuretic activity
1,Cc1c(C)c(C)c(CN)c(O)c1C.Cl,0.5
2,Cl.NCc1cc(Cl)cc(I)c1O,0.4
3,Cl.NCc1c(O)c(Cl)cc(Cl)c1O,0.3
4,Cl.NCc1cc(Cl)c(Cl)c(Cl)c1O,1.4
5,CC(C)Cc1cc(I)c(O)c(CN)c1.Cl,0.3
6,COc1c(Cl)c(OC)c(CN)c(O)c1I.Cl,1.4
7,CCCc1cc(Cl)c(O)c(CN)c1.Cl,1.4
8,Cl.NCc1c(O)c(Cl)cc(Cl)c1F,1.4
9,NCc1c(O)ccc(Cl)c1Cl,0.3
10,CCc1c(Cl)c(C)c(Cl)c(O)c1CN.Cl,0.3
11,Cc1cc(C)c(O)c(CN)c1C.Cl,0.4
12,Cl.NCc1cc(I)cc(I)c1O,0.5
13,CC(C)(C)c1cc(CN)c(O)c(C(F)(F)F)c1.Cl,1.4
14,NCc1cc(Cl)ccc1O,0.3
15,Cc1c(Cl)c(C)c(CN)c(O)c1Cl.Cl,1.4
16,COc1cc(Cl)c(Cl)c(CN)c1O.Cl,0.3
17,CC(C)c1cc(Cl)c(O)c(CN)c1.Cl,2.6
18,COc1c(C(C)(C)C)cc(I)c(O)c1CN.Cl,0.5
19,Cl.NCc1c(O)c(Cl)c(Cl)c(Cl)c1Cl,1.4
20,CC(C)(C)c1cc(CN)c(O)c(Oc2ccc(Cl)cc2)c1.Cl,0.4
21,Cc1cc(Cl)c(O)c(CN)c1.Cl,0.4
22,Cc1c(Br)c(C)c(CN)c(O)c1Br.Cl,1.4
23,CCC(C)c1cc(I)c(O)c(CN)c1.Cl (stereo not given),0.5
24,Cc1c(Cl)c(C(C)(C)C)c(Cl)c(O)c1CN.Cl,0.5
25,CC(C)(C)c1c(Cl)cc(CN)c(O)c1Cl.Cl,0.5
26,CC(C)(C)c1cc(Br)c(O)c(CN)c1.Cl,3.6
27,CCC(C)c1cc(Cl)c(O)c(CN)c1.Cl (stereo not given),2.6

# Test system: Canis familiaris
# Assay: Compound administered intravenously at a dose of 5 mg/kg was evaluated for salidiuretic activity measured as sodium ion excretion in Dog; Value ranges from 800-899
# Type: ADME, organism-based, Canis lupus familiaris, Urine
# Design: dose 5 mg/kg, route intravenous; unit not given beside the values
# Conditions: in vivo, iv
# In short: as §1
row,Structure (SMILES),Diuretic activity
1,Cl.NCc1cc(I)cc(I)c1O,800
2,CC(C)(C)c1cc(CN)c(O)c(C(F)(F)F)c1.Cl,800
3,CCC(C)c1cc(Cl)c(O)c(CN)c1.Cl (stereo not given),800

# More lines, now with the values ahead:
row,Diuretic activity,Structure (SMILES)
1,800,Cl.NCc1cc(Cl)cc(I)c1O
2,800,COc1c(Cl)c(OC)c(CN)c(O)c1I.Cl
3,800,Cl.NCc1c(O)c(Cl)cc(Cl)c1F
4,800,COc1c(C(C)(C)C)cc(I)c(O)c1CN.Cl
5,800,Cc1c(Br)c(C)c(CN)c(O)c1Br.Cl

# Test system: Rattus norvegicus
# Assay: Compound administered orally at a dose of 81 mg/kg was evaluated for salidiuretic activity measured as sodium ion excretion in Rat
# Type: ADME, organism-based, Urine
# Design: dose 81 mg/kg, route oral; unit not given beside the values
# Conditions: in vivo, po
# In short: as §2
row,Structure (SMILES),Diuretic activity
1,CC(C)Cc1cc(I)c(O)c(CN)c1.Cl,1.5
2,CCCCc1cc(I)c(O)c(CN)c1.Cl,< 0.3
3,Cl.NCc1cc(I)cc(I)c1O,2.9
4,NCc1cc(Cl)ccc1O,1.5
5,CC(C)(C)c1cc(CN)c(O)c(Oc2ccc(Cl)cc2)c1.Cl,2.4
6,CCC(C)c1cc(I)c(O)c(CN)c1.Cl (stereo not given),2.9

# Further lines, results first:
row,Diuretic activity,Structure (SMILES)
1,2.9,Cc1c(C)c(C)c(CN)c(O)c1C.Cl
2,2.4,Cl.NCc1cc(Cl)cc(I)c1O
3,1.5,Cl.NCc1c(O)c(Cl)cc(Cl)c1O
4,1.5,NCc1c(O)ccc(Cl)c1Cl
5,1.5,CCc1c(Cl)c(C)c(Cl)c(O)c1CN.Cl
6,2.4,Cc1cc(C)c(O)c(CN)c1C.Cl
7,1.5,COc1cc(Cl)c(Cl)c(CN)c1O.Cl
8,2.9,COc1c(C(C)(C)C)cc(I)c(O)c1CN.Cl
9,2.4,Cc1cc(Cl)c(O)c(CN)c1.Cl
10,2.9,Cc1c(Cl)c(C(C)(C)C)c(Cl)c(O)c1CN.Cl
11,2.9,CC(C)(C)c1c(Cl)cc(CN)c(O)c1Cl.Cl
12,< 0.3,Br.Cc1c(O)c(CN)c(Cl)c(C)c1Cl

# Reference: ChEMBL document CHEMBL1121573, “2-(Aminomethyl)phenols, a new class of saluretic agents. 1. Effects of nuclear substitution” (J Med Chem, 1980)
